Laboratory results published in ChEMBL document CHEMBL4837188, “Identification of Novel Tricyclic Benzo[1,3]oxazinyloxazolidinones as Potent Antibacterial Agents with Excellent Pharmacokinetic Profiles against Drug-Resistant Pathogens” (J Med Chem, 2021).
Converted amounts (≈) assume the structure as drawn.

Assays:
Format in all cases: functional
[1] = tested on: Mycobacterium tuberculosis; experiment: Antitubercular activity against INH, SM, RFP, EMB, PAS, Prothionamide 1321, Capreomycin-resistant Mycobacterium tuberculosis 14862 assessed as bacterial growth inhibition incubated for 7 days by MABA; details: Mycobacterium tuberculosis, 14862, 168 h; time 7 day
Procedure, shortened: (§1)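 Microplate alamar blue assay. H37Rv or clinical isolates were grown to late log phase in 7H9 broth with glycerol, Tween 80 and ADC, then 2 × 10⁵ CFU added to two-fold dilutions. Final range 32–0.5 μg/mL, lowered to 2–0.016 μg/mL for active compounds. 37 °C, 7 days, then alamar blue 16 h. Fluorescence 530/590 nm. MIC is the lowest concentration giving ≥90% reduction; INH and RFP were controls.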

[2] = tested on: Mycobacterium tuberculosis; experiment: Antitubercular activity against linezolid resistant Mycobacterium tuberculosis assessed as inhibition of bacterial growth incubated for 7 days by MABA; details: 168 h, time 7 day
[3] = tested on: Mycobacterium tuberculosis; experiment: Antitubercular activity against INH, SM, RFP, EMB, RBT, PAS, OLFX-resistant Mycobacterium tuberculosis 13946 assessed as bacterial growth inhibition incubated for 7 days by MABA; details: Mycobacterium tuberculosis, 13946, 168 h; time 7 day; procedure, shortened: as §1

For `CC(=O)NC[C@@H]1OC(=O)N2Cc3cc(-c4ccc(-c5nnn(C)n5)nc4)c(F)cc3O[C@@H]12`, the MIC [1] was 0.85 µg/mL (≈ 1.93 µM), the MIC [2] was 2.32 µg/mL (≈ 5.28 µM) and the MIC [3] was 0.39 µg/mL (≈ 0.888 µM).
For `NNC(=O)c1ccncc1` [ISONIAZID], the MIC [1] was > 10 µg/mL and the MIC [3] was 2.38 µg/mL (≈ 17.4 µM).
`CO[C@H]1/C=C/O[C@@]2(C)Oc3c(C)c(O)c4c(O)c(c(/C=N/N5CCN(C)CC5)c(O)c4c3C2=O)NC(=O)/C(C)=C\C=C\[C@H](C)[C@H](O)[C@@H](C)[C@@H](O)[C@@H](C)[C@H](OC(C)=O)[C@@H]1C` [RIFAMPIN] was tested, and the MIC [1] was > 10 µg/mL and the MIC [3] was > 10 µg/mL.
`CC(=O)NC[C@@H]1OC(=O)N2Cc3cc(-c4ccc(C#N)nc4)c(F)cc3O[C@@H]12` was tested, and the MIC [1] was 0.82 µg/mL (≈ 2.14 µM), the MIC [2] was 3.63 µg/mL (≈ 9.49 µM) and the MIC [3] was 0.48 µg/mL (≈ 1.26 µM).
With `CC(=O)NC[C@H]1CN(c2ccc(N3CCOCC3)c(F)c2)C(=O)O1` [LINEZOLID] the MIC [2] was 14.5 µg/mL (≈ 43.1 µM).
